{"source": "PubChem BioAssay", "key": {"[1]": {"assay": "SK-BR-3 cell growth inhibitors, pilot screen, 24 h, human (AID 572;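 active = viability at or below 10% of carrier control in both of two separate runs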;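 as to all read-outs here: compound exposure lasted between 18 and 24 h rather than exactly 24 h; 100% = carrier-treated control wells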)", "details": "SK-BR-3 viability, CellTiter-Glo luminescence, at 10 µM, stronger effect = lower value"}, "[2]": {"assay": "HUVEC growth inhibition – cell-based, human, primary screen (AID 575);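 as to all read-outs here: 100% = median of untreated cell wells with 0.1% DMSO on each plate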", "details": "HUVEC proliferation, CellTiter-Glo luminescence, 72 h; at 10 µM; stronger effect = lower value", "in_short": "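Assay system: Primary human umbilical vein endothelial cells | Quantity: 1250 cells per well | Medium: Supplemented EBM, 2% fetal bovine serum | Detection: CellTiter-Glo luminescence measuring cellular ATP | Read-out: % viability vs DMSO wells | Plate: Collagen-coated 384-well format | Times: 72 h exposure, 37 °C, 5% CO2, 30 min RT equilibration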"}, "[3]": {"assay": "growth inhibitors of H69AR lung tumor, primary screen, human, duplicate replicates (AID 580;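 active = viability at or under a set limit in both replicates, limit being median viability minus 3 SD, cut at about 48% in these data, passing the limit was not always enough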;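 as to all read-outs here: 100% = mean luminescence of untreated wells and 0% = no signal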)", "details": "H69AR lung tumor cells viability, ATP luminescence, 72 h; at 10 µM; stronger effect = lower value"}, "[4]": {"assay": "reversal of MRP1-mediated doxorubicin resistance, pilot screen, H69AR cells, doxorubicin co-treatment (AID 601;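 active = viability loss from added drug above about 55%, and viability with drug at most 40%, in both replicates, limit read from the data, passing the limit was not always enough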)", "details": "CellTiter-Glo, 72 h, at 10 µM; for differential viability (reversal): stronger effect = higher value"}, "[5]": {"assay": "384-well plate pilot, post-Golgi transport modulator project, inhibition of yeast transport mutant growth (AID 636; in the data active = inhibition above about 31%)", "details": "absorbance 615 nm, about 18 h, stronger effect = higher value"}, "[6]": {"assay": "growth suppression of yeast trafficking mutant, preliminary HTS, modulators of trafficking downstream of Golgi apparatus project, 1536-format plate, OD 615 nm (AID 637; in the data active = inhibition above about 30%)", "details": "yeast transport mutant growth, absorbance 615 nm, 18 h; stronger effect = higher value"}, "[7]": {"details": "H69AR cells + 2 uM doxorubicin, measured here: viability with 2 uM doxorubicin, stronger effect = lower value"}, "[8]": {"details": "H69AR cells, compound alone cytotoxicity"}}, "note": "Calls of active or inactive are those of the source.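 The calls were made as follows, unless noted: active = viability at or below 30% in both replicate assays; inconclusive = viability at or below 30% in just one of the two assays; inactive = the rest.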"}
{"smiles": "CCN(CC)CCn1c(OC)cc(=O)[nH]c1=O", "values": [{"measurement": "viability", "setting": "[1]", "value": "93% (inactive)"}, {"measurement": "viability", "setting": "[2]", "value": "104% (inactive)"}, {"measurement": "viability", "setting": "[3]", "value": "101% (inactive)"}, {"measurement": "differential viability (reversal)", "setting": "[4]; H69AR cells + 2 uM doxorubicin", "value": "0.635% (inactive)"}, {"measurement": "viability", "setting": "[4]; [7]", "value": 99.9, "unit": "%"}, {"measurement": "viability", "setting": "[4]; [8]", "value": 101, "unit": "%"}, {"measurement": "inhibition", "setting": "[5]", "value": "-10% (inactive)"}, {"measurement": "inhibition", "setting": "[6]", "value": "-0.97% (inactive)"}]}
{"smiles": "Cc1cc(C)n(CC(=O)O)n1", "values": [{"measurement": "viability", "setting": "[1]", "value": "88% (inactive)"}, {"measurement": "viability", "setting": "[2]", "value": "106% (inactive)"}, {"measurement": "viability", "setting": "[3]", "value": "88.4% (inactive)"}, {"measurement": "differential viability (reversal)", "setting": "[4]; H69AR cells + 2 uM doxorubicin", "value": "-18.8% (inactive)"}, {"measurement": "viability", "setting": "[4]; [7]", "value": 107, "unit": "%"}, {"measurement": "viability", "setting": "[4]; [8]", "value": 88.4, "unit": "%"}, {"measurement": "inhibition", "setting": "[5]", "value": "-7.7% (inactive)"}, {"measurement": "inhibition", "setting": "[6]", "value": "-1.45% (inactive)"}]}
{"smiles": "COc1cc(C2N=C(c3ccccc3)NO2)cc(Br)c1O", "note": "(configuration not stated)", "values": [{"measurement": "viability", "setting": "[1]", "value": "90% (inactive)"}, {"measurement": "viability", "setting": "[2]", "value": "87.5% (inactive)"}, {"measurement": "viability", "setting": "[3]", "value": "84.8% (inactive)"}, {"measurement": "differential viability (reversal)", "setting": "[4]; H69AR cells + 2 uM doxorubicin", "value": "-4.25% (inactive)"}, {"measurement": "viability", "setting": "[4]; [7]", "value": 89, "unit": "%"}, {"measurement": "viability", "setting": "[4]; [8]", "value": 84.8, "unit": "%"}, {"measurement": "inhibition", "setting": "[5]", "value": "-3.12% (inactive)"}, {"measurement": "inhibition", "setting": "[6]", "value": "-10% (inactive)"}]}
{"smiles": "Cc1nnc(SCc2cccc(Oc3ccccc3)c2)n1N", "values": [{"measurement": "viability", "setting": "[1]", "value": "74% (inactive)"}, {"measurement": "viability", "setting": "[2]", "value": "89.3% (inactive)"}, {"measurement": "viability", "setting": "[3]", "value": "99.6% (inactive)"}, {"measurement": "differential viability (reversal)", "setting": "[4]; H69AR cells + 2 uM doxorubicin", "value": "5.25% (inactive)"}, {"measurement": "viability", "setting": "[4]; [7]", "value": 94.4, "unit": "%"}, {"measurement": "viability", "setting": "[4]; [8]", "value": 99.6, "unit": "%"}, {"measurement": "inhibition", "setting": "[5]", "value": "-5.89% (inactive)"}, {"measurement": "inhibition", "setting": "[6]", "value": "6.18% (inactive)"}]}
{"smiles": "COCCNC(=O)C(c1ccc(C)o1)N(C(=O)c1snc(C(N)=O)c1N)c1ccc(C)cc1", "note": "(configuration not stated)", "values": [{"measurement": "viability", "setting": "[1]", "value": "100% (inactive)"}, {"measurement": "viability", "setting": "[2]", "value": "87.5% (inactive)"}, {"measurement": "viability", "setting": "[3]", "value": "92.1% (inactive)"}, {"measurement": "differential viability (reversal)", "setting": "[4]; H69AR cells + 2 uM doxorubicin", "value": "9.05% (inactive)"}, {"measurement": "viability", "setting": "[4]; [7]", "value": 83.1, "unit": "%"}, {"measurement": "viability", "setting": "[4]; [8]", "value": 92.1, "unit": "%"}, {"measurement": "inhibition", "setting": "[5]", "value": "-3.87% (inactive)"}, {"measurement": "inhibition", "setting": "[6]", "value": "3.64% (inactive)"}]}
{"smiles": "CCC(=O)c1ccc(O)cc1", "values": [{"measurement": "viability", "setting": "[1]", "value": "96% (inactive)"}, {"measurement": "viability", "setting": "[2]", "value": "97% (inactive)"}, {"measurement": "viability", "setting": "[3]", "value": "97.1% (inactive)"}, {"measurement": "differential viability (reversal)", "setting": "[4]; H69AR cells + 2 uM doxorubicin", "value": "-3.6% (inactive)"}, {"measurement": "viability", "setting": "[4]; [7]", "value": 101, "unit": "%"}, {"measurement": "viability", "setting": "[4]; [8]", "value": 97.1, "unit": "%"}, {"measurement": "inhibition", "setting": "[5]", "value": "-0.13% (inactive)"}, {"measurement": "inhibition", "setting": "[6]", "value": "3.33% (inactive)"}]}
{"smiles": "CN(CC(=O)N1CCCc2c1c(=O)oc1ccc(O)cc21)Cc1ccccc1", "values": [{"measurement": "viability", "setting": "[1]", "value": "95% (inactive)"}, {"measurement": "viability", "setting": "[2]", "value": "87.6% (inactive)"}, {"measurement": "viability", "setting": "[3]", "value": "90% (inactive)"}, {"measurement": "differential viability (reversal)", "setting": "[4]; H69AR cells + 2 uM doxorubicin", "value": "-3.29% (inactive)"}, {"measurement": "viability", "setting": "[4]; [7]", "value": 93.3, "unit": "%"}, {"measurement": "viability", "setting": "[4]; [8]", "value": 90, "unit": "%"}, {"measurement": "inhibition", "setting": "[5]", "value": "-7.3% (inactive)"}, {"measurement": "inhibition", "setting": "[6]", "value": "0.36% (inactive)"}]}
{"smiles": "CN1CCN(c2nc3c(c(=O)n(C)c(=O)n3C)n2Cc2cccc3ccccc23)CC1", "values": [{"measurement": "viability", "setting": "[1]", "value": "129% (inactive)"}, {"measurement": "viability", "setting": "[2]", "value": "77.5% (inactive)"}, {"measurement": "viability", "setting": "[3]", "value": "84% (inactive)"}, {"measurement": "differential viability (reversal)", "setting": "[4]; H69AR cells + 2 uM doxorubicin", "value": "26.6% (inactive)"}, {"measurement": "viability", "setting": "[4]; [7]", "value": 57.4, "unit": "%"}, {"measurement": "viability", "setting": "[4]; [8]", "value": 84, "unit": "%"}, {"measurement": "inhibition", "setting": "[5]", "value": "0% (inactive)"}, {"measurement": "inhibition", "setting": "[6]", "value": "0.16% (inactive)"}]}
{"smiles": "O=C(CSc1nc2ccccc2c(=O)n1Cc1ccco1)NCc1ccccc1", "values": [{"measurement": "viability", "setting": "[1]", "value": "72% (inactive)"}, {"measurement": "viability", "setting": "[2]", "value": "82.6% (inactive)"}, {"measurement": "viability", "setting": "[3]", "value": "89.4% (inactive)"}, {"measurement": "differential viability (reversal)", "setting": "[4]; H69AR cells + 2 uM doxorubicin", "value": "3.12% (inactive)"}, {"measurement": "viability", "setting": "[4]; [7]", "value": 86.3, "unit": "%"}, {"measurement": "viability", "setting": "[4]; [8]", "value": 89.4, "unit": "%"}, {"measurement": "inhibition", "setting": "[5]", "value": "-8.63% (inactive)"}, {"measurement": "inhibition", "setting": "[6]", "value": "0.73% (inactive)"}]}
